ChEMBL document CHEMBL1124951, “N-phenyl-2-pyridinecarbothioamides as gastric mucosal protectants” (J Med Chem, 1990)
The source made the active and inactive calls. The rule behind the calls is not given here.

How the values were obtained:
Rattus norvegicus [1] = assay: Percent inhibition against ethanol-induced gastric lesions in male albino rat was determined at a dose of 25 mg/Kg; type: functional; conditions: Stomach
Method in brief: (§1)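 Charles River male albino rats (190-219 g), food withheld 18-24 h with water available. Drug or vehicle given orally 1 h before ethanol (1 mL per rat po). Rats killed by CO2 asphyxiation 1 h after ethanol. Lesions scored single blind by size (mm2) and number per size category. Percent inhibition taken against the vehicle group mean; ED50 with 95% confidence limits obtained by regression of dose-response data.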

Rattus norvegicus [2] = assay: Percent inhibition against ethanol-induced gastric lesions in male albino rat was determined at a dose of 10 mg/Kg; type: functional; conditions: Stomach; method in brief: as §1
Rattus norvegicus [3] = assay: Percent inhibition against ethanol-induced gastric lesions in male albino rat was determined at a dose of 5 mg/Kg; type: functional; conditions: Stomach; method in brief: as §1
Rattus norvegicus [4] = species: Rattus norvegicus; assay: Compound was evaluated for activity in acute lethality model; NL=Not lethal; type: ADME, organism-based; conditions: in vivo
Rattus norvegicus [5] = assay: Compound was evaluated for antisecretory action in the pylorus-ligated rat model (PLR) at 100 mg/kg;NS=No significant activity at 100 mg/kg; type: functional, organism-based
Method in brief: (§2)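 Drug or vehicle given orally. After 1 h, rats anesthetized with methohexital (30 mg/kg ip) and the pylorus ligated through a midline incision. Killed by CO2 4 h after surgery. Gastric volume measured and acid titrated to pH 7.0 with 0.1 N NaOH. Total acid output (microequivalents per 4 h) = volume × acid concentration.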

Rattus norvegicus [6] = species: Rattus norvegicus; assay: Compound was evaluated for activity against ethanol-induced gastric lesions; type: functional; conditions: Stomach; method in brief: as §1
Rattus norvegicus [7] = species: Rattus norvegicus; assay: Effective dose against ethanol-induced gastric lesions in male albino rat when given perorally was determined; 2.4-11; type: functional; conditions: Stomach, po; method in brief: as §1
Rattus norvegicus [8] = assay: Percent inhibition against ethanol-induced gastric lesions in male albino rat was determined at a dose of 5 mg/Kg (po); type: functional; conditions: Stomach; method in brief: as §1
Rattus norvegicus [9] = species: Rattus norvegicus; assay: Effective dose against ethanol-induced gastric lesions in male albino rat when given perorally was determined; 1.2-5.9; type: functional; conditions: Stomach, po; method in brief: as §1
Rattus norvegicus [10] = assay: Percent inhibition against ethanol-induced gastric lesions in male albino rat was determined at a dose of 50 mg/Kg (po); type: functional; conditions: Stomach; method in brief: as §1
Rattus norvegicus [11] = species: Rattus norvegicus; assay: Effective dose against ethanol-induced gastric lesions in male albino rat when given perorally was determined; 3.0-10; type: functional; conditions: Stomach, po; method in brief: as §1
Rattus norvegicus [12] = species: Rattus norvegicus; assay: Effective dose against ethanol-induced gastric lesions in male albino rat when given perorally was determined; 0.5-1.5; type: functional; conditions: Stomach, po; method in brief: as §1
Rattus norvegicus [13] = species: Rattus norvegicus; assay: Effective dose against ethanol-induced gastric lesions in male albino rat when given perorally was determined; 0.2-4.7; type: functional; conditions: Stomach, po; method in brief: as §1
Rattus norvegicus [14] = assay: Compound was evaluated for antisecretory action in the pylorus-ligated rat model (PLR) at 100 mg/kg (po); No significant activity at 100 mg/kg; type: functional, organism-based; method in brief: as §2
Rattus norvegicus [15] = assay: Compound was evaluated for activity in stress-induced ulcer rat (po); type: functional
Method in brief: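 Rats dosed po with drug or vehicle 30 min before immobilization in restrainers at 4-5 °C for 3 h, then euthanized. Gastric ulcers graded by size and number, with percent inhibition taken against the control mean.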

[16] = Compound was evaluated for lethal activity through acute lethality model when given perorally; type: ADME, organism-based; conditions: rat, in vivo, po
Rattus norvegicus [17] = assay: Percent inhibition against ethanol-induced gastric lesions in male albino rat was determined at a dose of 100 mg/Kg (po); type: functional; conditions: Stomach; method in brief: as §1
Rattus norvegicus [18] = species: Rattus norvegicus; assay: Compound was evaluated for activity in acute lethality model; type: ADME, organism-based; conditions: in vivo
Rattus norvegicus [19] = assay: Compound was evaluated for activity against ethanol-induced gastric lesions mg/kg;NS=No significant activity at 25 mg/kg; type: functional, organism-based; set-up: dose 25 mg/kg; conditions: Stomach; method in brief: as §1
Rattus norvegicus [20] = species: Rattus norvegicus; assay: Compound was evaluated for antisecretory action in the pylorus-ligated rat model (PLR); type: functional; method in brief: as §2
Rattus norvegicus [21] = species: Rattus norvegicus; assay: Compound was evaluated for activity in stress-induced ulcers; type: functional
Method in brief: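 Rats dosed po with drug or vehicle 30 min before immobilization in restrainers at 4-5 °C for 3 h, then euthanized. Gastric ulcers graded by size and number, with percent inhibition taken against the control mean. ED50 with 95% confidence limits obtained by regression of dose-response data.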

SMILES: Fc1cc(F)cc(NC(=S)c2ccncc2)c1
- inhibition in vivo at 25 mg/kg (Rattus norvegicus [1]): 85%

SMILES: CCN(C(=S)c1ccccn1)c1cc(F)cc(F)c1
- inhibition in vivo at 10 mg/kg (Rattus norvegicus [2]): 13%

SMILES: N#CN/C(=N\c1ccccc1)c1ccccn1
- inhibition in vivo at 5 mg/kg (Rattus norvegicus [3]): 37%

SMILES: O=S(=O)(OC[C@H]1O[C@@H](O[C@]2(COS(=O)(=O)[O][Al]([OH])[OH])O[C@H](OS(=O)(=O)[O][Al]([OH])[OH])[C@@H](OS(=O)(=O)[O][Al]([OH])[OH])[C@@H]2OS(=O)(=O)[O][Al]([OH])[OH])[C@H](OS(=O)(=O)[O][Al]([OH])[OH])[C@@H](OS(=O)(=O)[O][Al]([OH])[OH])[C@@H]1OS(=O)(=O)[O][Al]([OH])[OH])[O][Al]([OH])[OH].[OH][Al]([OH])[OH].[OH][Al]([OH])[OH].[OH][Al]([OH])[OH].[OH][Al]([OH])[OH].[OH][Al]([OH])[OH].[OH][Al]([OH])[OH].[OH][Al]([OH])[OH].[OH][Al]([OH])[OH]
- LD50 (Rattus norvegicus [4]): Not lethal
- ED50 (Rattus norvegicus [5]): inactive
- ED50 (Rattus norvegicus [6]): 60 mg/kg

SMILES: CN1CCN(Cc2cccc(NC(=S)c3ccccn3)c2)CC1
- inhibition in vivo at 10 mg/kg (Rattus norvegicus [2]): 10%

SMILES: S=C(Nc1ccccn1)c1cnccn1
- ED50 (Rattus norvegicus [7]): 5.2 mg/kg

SMILES: S=C(c1ccccn1)N1CCCc2ccccc21
- inhibition in vivo at 10 mg/kg (Rattus norvegicus [2]): 17%

SMILES: S=C(Nc1ccc(OCc2ccccc2)cc1)c1ccccn1
- inhibition in vivo at 5 mg/kg (Rattus norvegicus [8]): 47%

SMILES: COc1ccc(NC(=S)c2ccccn2)cc1OC
- inhibition in vivo at 5 mg/kg (Rattus norvegicus [8]): 0%

SMILES: CN(C(=S)c1ccccn1)c1cccc(F)c1
- inhibition in vivo at 10 mg/kg (Rattus norvegicus [2]): 31%

SMILES: Fc1ccc(NC(=S)c2ccccn2)cc1Cl
- inhibition in vivo at 25 mg/kg (Rattus norvegicus [1]): 56%

SMILES: Fc1cc(F)cc(NC(=S)c2cccnc2)c1
- inhibition in vivo at 25 mg/kg (Rattus norvegicus [1]): 55%

SMILES: C[S+]([O-])c1ccc(NC(=S)c2ccccn2)cc1 (centres undefined)
- inhibition in vivo at 5 mg/kg (Rattus norvegicus [3]): 54%

SMILES: CN(C(=S)c1ccccn1)c1cc(F)cc(F)c1
- inhibition in vivo at 25 mg/kg (Rattus norvegicus [1]): 40%

SMILES: O=C(O)c1cc(NC(=S)c2ccccn2)ccc1F
- inhibition in vivo at 10 mg/kg (Rattus norvegicus [2]): 42%

SMILES: S=C(Nc1ccccn1)c1ccccn1
- ED50 (Rattus norvegicus [9]): 2.6 mg/kg

SMILES: FC(F)(F)Oc1ccc(NC(=S)c2ccccn2)cc1
- inhibition in vivo at 5 mg/kg (Rattus norvegicus [3]): 35%

SMILES: S=C(c1ccccn1)N1CCN(c2ccccc2)CC1
- inhibition in vivo at 50 mg/kg (Rattus norvegicus [10]): -6%

SMILES: Cc1ccc(NC(=S)c2ccccn2)cc1F
- ED50 (Rattus norvegicus [11]): 5.4 mg/kg

SMILES: CSc1ccc(NC(=S)c2ccccn2)cc1
- inhibition in vivo at 5 mg/kg (Rattus norvegicus [8]): 31%

SMILES: COc1ccc(NC(=S)c2ccccn2)cc1Cl
- inhibition in vivo at 25 mg/kg (Rattus norvegicus [1]): 44%

SMILES: S=C(Nc1cc(Cl)cc(Cl)c1)c1ccccn1
- inhibition in vivo at 25 mg/kg (Rattus norvegicus [1]): 89%

SMILES: Fc1ccc(NC(=S)c2ccccn2)cc1Cn1ccnc1
- ED50 (Rattus norvegicus [12]): 0.9 mg/kg

SMILES: S=C(NCc1ccc2c(c1)OCO2)c1ccccn1
- inhibition in vivo at 50 mg/kg (Rattus norvegicus [10]): 11%

SMILES: O=C(Nc1cccc(F)c1)c1ccccn1
- inhibition in vivo at 10 mg/kg (Rattus norvegicus [2]): 24%

SMILES: FC(F)(F)COc1cccc(NC(=S)c2ccccn2)c1
- inhibition in vivo at 10 mg/kg (Rattus norvegicus [2]): 7%

SMILES: N#Cc1cc(NC(=S)c2ccccn2)ccc1F
- inhibition in vivo at 10 mg/kg (Rattus norvegicus [2]): 29%

SMILES: O=C(Nc1cc(F)cc(F)c1)c1ccccn1
- inhibition in vivo at 25 mg/kg (Rattus norvegicus [1]): 11%

SMILES: Cc1ccc(NC(=S)c2ccccn2)cc1Cl
- inhibition in vivo at 25 mg/kg (Rattus norvegicus [1]): 22%

SMILES: S=C(Nc1cccc(CN2CCOCC2)c1)c1ccccn1
- inhibition in vivo at 10 mg/kg (Rattus norvegicus [2]): 64%

SMILES: S=C(Nc1ccccc1)c1ccccn1
- ED50 (Rattus norvegicus [13]): 1.1 mg/kg
- ED50 (Rattus norvegicus [14]): inactive
- ED50 (Rattus norvegicus [15]): 10 mg/kg
- LD50 [16]: > 1000 mg/kg

SMILES: Fc1ccccc1/N=C(\S)c1ccccn1
- inhibition in vivo at 100 mg/kg (Rattus norvegicus [17]): 69%

SMILES: CCOC(=O)c1cc(NC(=S)c2ccccn2)ccc1F
- inhibition in vivo at 10 mg/kg (Rattus norvegicus [2]): 10%

SMILES: CNC(=C[N+](=O)[O-])NCCSCc1ccc(CN(C)C)o1 [RANITIDINE]
- LD50 (Rattus norvegicus [18]): Not Active
- ED50 (Rattus norvegicus [19]): inactive
- ED50 (Rattus norvegicus [20]): 2.4 mg/kg
- ED50 (Rattus norvegicus [21]): 3.6 mg/kg

SMILES: S=C(Nc1cccc(CN2CCSCC2)c1)c1ccccn1
- inhibition in vivo at 10 mg/kg (Rattus norvegicus [2]): 32%

SMILES: S=C(c1ccccn1)N1CCOCC1
- inhibition in vivo at 50 mg/kg (Rattus norvegicus [10]): 44%
